Source: ChEMBL document CHEMBL1250448, “Inhibitor hijacking of Akt activation” (Nat Chem Biol, 2009)
The source made the active and inactive calls. The rule behind the calls is not given here.

Key:
[1] = biological target: RAC-alpha serine/threonine-protein kinase (Homo sapiens, UniProt P31749); experiment: Induction of AKT1 Thr308 phosphorylation expressed in IGF1-stimulated HEK293 cells treated 20 mins before IGF1 stimulation by immunoblotting; type: cell-based
How it was run: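 HEK293 cells (not transfected), serum-starved overnight, then given inhibitor for 20 min before 50 ng/ml IGF-1 for a further 10 min. Cells detached in ice-cold Ca/Mg-free PBS with 0.04% EDTA and lysed in Tris pH 7.5 Triton buffer with protease/phosphatase inhibitors. Lysates cleared at 14000 g, protein equalised by Bradford, and pThr308, pSer473 and GSK3β pSer9 read by immunoblot with ECL.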

[2] = biological target: Protein kinase C epsilon type (Homo sapiens) (UniProt Q02156); experiment: Inhibition of PKCE at 1 uM in presence of 10 uM ATP by Select Screen kinase assay relative to untreated control
[3] = biological target: Protein kinase C eta type (Homo sapiens) (UniProt P24723); experiment: Inhibition of PRKCH at 1 uM in presence of 10 uM ATP by Select Screen kinase assay relative to untreated control
[4] = biological target: Serine/threonine-protein kinase D2 (Homo sapiens) (UniProt Q9BZL6); experiment: Inhibition of PRKD2 at 1 uM in presence of 10 uM ATP by Select Screen kinase assay relative to untreated control
[5] = biological target: Proto-oncogene tyrosine-protein kinase receptor Ret (Homo sapiens) (UniProt P07949); experiment: Inhibition of RET at 1 uM in presence of 100 uM ATP by Select Screen kinase assay relative to untreated control
Sequence of Proto-oncogene tyrosine-protein kinase receptor Ret (Homo sapiens) (P07949 whole entry): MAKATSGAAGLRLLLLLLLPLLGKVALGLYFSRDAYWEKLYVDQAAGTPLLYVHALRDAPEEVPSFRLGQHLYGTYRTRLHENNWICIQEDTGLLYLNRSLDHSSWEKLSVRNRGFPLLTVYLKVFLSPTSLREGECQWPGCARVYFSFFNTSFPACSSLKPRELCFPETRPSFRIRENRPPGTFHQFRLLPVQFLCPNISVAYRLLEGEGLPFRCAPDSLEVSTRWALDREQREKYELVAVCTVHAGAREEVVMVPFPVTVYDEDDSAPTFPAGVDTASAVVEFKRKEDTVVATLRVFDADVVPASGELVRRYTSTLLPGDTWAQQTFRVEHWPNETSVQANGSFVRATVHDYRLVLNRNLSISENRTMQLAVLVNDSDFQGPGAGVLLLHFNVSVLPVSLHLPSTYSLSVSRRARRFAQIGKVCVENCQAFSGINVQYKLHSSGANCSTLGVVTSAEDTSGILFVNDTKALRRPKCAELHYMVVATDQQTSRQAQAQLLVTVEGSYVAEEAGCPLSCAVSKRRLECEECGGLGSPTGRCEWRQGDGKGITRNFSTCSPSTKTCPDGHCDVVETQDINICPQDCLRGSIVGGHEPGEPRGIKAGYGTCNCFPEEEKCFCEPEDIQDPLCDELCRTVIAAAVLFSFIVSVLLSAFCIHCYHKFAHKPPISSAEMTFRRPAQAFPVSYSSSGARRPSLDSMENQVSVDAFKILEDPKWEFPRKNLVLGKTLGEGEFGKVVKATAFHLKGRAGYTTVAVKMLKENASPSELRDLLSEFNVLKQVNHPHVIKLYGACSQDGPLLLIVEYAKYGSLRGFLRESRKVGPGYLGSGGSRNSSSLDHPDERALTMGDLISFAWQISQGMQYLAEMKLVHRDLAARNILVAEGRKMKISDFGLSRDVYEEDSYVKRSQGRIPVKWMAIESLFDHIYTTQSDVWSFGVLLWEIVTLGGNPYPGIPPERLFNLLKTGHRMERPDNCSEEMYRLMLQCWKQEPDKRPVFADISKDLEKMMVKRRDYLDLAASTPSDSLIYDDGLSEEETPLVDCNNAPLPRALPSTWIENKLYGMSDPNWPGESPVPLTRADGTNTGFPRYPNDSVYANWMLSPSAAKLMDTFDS
How it was run: (§1)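 Profiling panel of 220 purified kinases (SelectScreen), each compound tested at 1 μM. Read-out is percent inhibition of kinase activity.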

[6] = system: Tyrosine-protein kinase ABL1 (Homo sapiens), P00519 [E255K]; experiment: Inhibition of ABL1 E255K mutant at 1 uM in presence of 10 uM ATP by Select Screen kinase assay relative to untreated control
How it was run: (§2)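 Single-point screen at 1 μM against a panel of 220 purified kinases, run by Invitrogen staff as a SelectScreen profiling service. Read-out is percent inhibition of kinase activity.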

[7] = system: Tyrosine-protein kinase ABL1 (Homo sapiens), P00519 [T315I]; experiment: Inhibition of ABL1 T315I mutant at 1 uM in presence of 10 uM ATP by Select Screen kinase assay relative to untreated control; how it was run: as §2
[8] = system: Tyrosine-protein kinase ABL1 (Homo sapiens), P00519 [Y253F]; experiment: Inhibition of ABL1 Y253F mutant at 1 uM in presence of 10 uM ATP by Select Screen kinase assay relative to untreated control; how it was run: as §2
[9] = biological target: RAC-beta serine/threonine-protein kinase (Homo sapiens) (UniProt P31751); experiment: Inhibition of AKT2 at 1 uM in presence of 10 uM ATP by Select Screen kinase assay relative to untreated control; how it was run: as §2
Sequence of RAC-beta serine/threonine-protein kinase (Homo sapiens) (P31751 whole entry): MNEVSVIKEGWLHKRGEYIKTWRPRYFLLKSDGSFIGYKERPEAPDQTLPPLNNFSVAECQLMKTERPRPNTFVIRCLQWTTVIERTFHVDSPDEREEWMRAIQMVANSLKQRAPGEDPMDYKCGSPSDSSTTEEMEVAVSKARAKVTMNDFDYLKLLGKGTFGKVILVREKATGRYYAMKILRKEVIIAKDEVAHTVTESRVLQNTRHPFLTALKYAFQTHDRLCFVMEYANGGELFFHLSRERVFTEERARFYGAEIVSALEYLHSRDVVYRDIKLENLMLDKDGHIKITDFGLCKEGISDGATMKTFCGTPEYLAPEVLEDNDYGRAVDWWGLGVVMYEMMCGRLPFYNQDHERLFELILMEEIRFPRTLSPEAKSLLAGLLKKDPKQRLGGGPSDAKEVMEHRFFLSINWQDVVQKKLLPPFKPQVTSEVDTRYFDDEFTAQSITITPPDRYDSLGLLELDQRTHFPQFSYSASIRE

[10] = biological target: Calcium/calmodulin-dependent protein kinase type 1D (Homo sapiens) (UniProt Q8IU85); experiment: Inhibition of CAMK1D at 1 uM in presence of 10 uM ATP by Select Screen kinase assay relative to untreated control; how it was run: as §2
[11] = biological target: Rho-associated protein kinase 2 (Homo sapiens) (UniProt O75116); experiment: Inhibition of ROCK2 at 1 uM in presence of 10 uM ATP by Select Screen kinase assay relative to untreated control; how it was run: as §1
[12] = biological target: Ribosomal protein S6 kinase alpha-6 (Homo sapiens) (UniProt Q9UK32); experiment: Inhibition of RPS6KA6 at 1 uM in presence of 10 uM ATP by Select Screen kinase assay relative to untreated control
How it was run: (§3)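 Commercial SelectScreen profiling panel of 220 purified kinases. Each kinase was tested at a single inhibitor concentration of 1 μM, and activity was expressed as percent inhibition.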

[13] = biological target: Ribosomal protein S6 kinase beta-1 (Homo sapiens, UniProt P23443); experiment: Inhibition of RPS6KB1 at 1 uM in presence of 10 uM ATP by Select Screen kinase assay relative to untreated control
[14] = biological target: Serine/threonine-protein kinase MRCK alpha (Homo sapiens) (UniProt Q5VT25); experiment: Inhibition of CDC42 binding protein alpha at 1 uM in presence of 10 uM ATP by Select Screen kinase assay relative to untreated control; how it was run: as §2
[15] = biological target: Serine/threonine-protein kinase MRCK beta (Homo sapiens) (UniProt Q9Y5S2); experiment: Inhibition of CDC42 binding protein beta at 1 uM in presence of 10 uM ATP by Select Screen kinase assay relative to untreated control; how it was run: as §2
[16] = biological target: Dual specificity tyrosine-phosphorylation-regulated kinase 1B (Homo sapiens) (UniProt Q9Y463); experiment: Inhibition of DYRK1B at 1 uM in presence of 10 uM ATP by Select Screen kinase assay relative to untreated control
Sequence of Dual specificity tyrosine-phosphorylation-regulated kinase 1B (Homo sapiens) (Q9Y463 whole entry, looked up): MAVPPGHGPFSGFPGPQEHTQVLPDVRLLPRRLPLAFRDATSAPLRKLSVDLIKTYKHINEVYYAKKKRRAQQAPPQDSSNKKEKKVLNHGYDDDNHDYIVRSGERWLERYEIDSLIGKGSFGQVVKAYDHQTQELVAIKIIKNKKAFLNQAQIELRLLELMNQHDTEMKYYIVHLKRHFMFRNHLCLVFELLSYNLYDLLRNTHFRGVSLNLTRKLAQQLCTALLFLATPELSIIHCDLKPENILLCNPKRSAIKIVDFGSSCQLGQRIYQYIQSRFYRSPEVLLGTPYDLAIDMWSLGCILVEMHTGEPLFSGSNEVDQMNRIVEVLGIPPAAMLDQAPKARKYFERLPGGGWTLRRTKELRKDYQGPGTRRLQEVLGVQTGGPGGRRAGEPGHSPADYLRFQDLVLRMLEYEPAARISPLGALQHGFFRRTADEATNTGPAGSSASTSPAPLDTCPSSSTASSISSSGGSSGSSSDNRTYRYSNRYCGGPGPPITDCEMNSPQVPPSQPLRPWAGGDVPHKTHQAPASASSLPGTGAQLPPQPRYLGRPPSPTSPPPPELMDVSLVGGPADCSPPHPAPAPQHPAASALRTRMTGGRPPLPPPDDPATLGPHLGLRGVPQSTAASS
How it was run: (§4)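 Part of a 220-kinase panel of purified kinases, each tested with compound at 1 μM. Percent inhibition was measured in the Invitrogen SelectScreen profiling assay.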

[17] = biological target: Dual specificity tyrosine-phosphorylation-regulated kinase 3 (Homo sapiens) (UniProt O43781); experiment: Inhibition of DYRK3 at 1 uM in presence of 10 uM ATP by Select Screen kinase assay relative to untreated control; how it was run: as §4
[18] = biological target: Ephrin type-A receptor 3 (Homo sapiens) (UniProt P29320); experiment: Inhibition of EPHA3 at 1 uM in presence of 10 uM ATP by Select Screen kinase assay relative to untreated control; how it was run: as §4
[19] = biological target: Tyrosine-protein kinase Mer (Homo sapiens) (UniProt Q12866); experiment: Inhibition of MERTK at 1 uM in presence of 10 uM ATP by Select Screen kinase assay relative to untreated control
How it was run: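 Single-concentration profiling at 1 μM against a panel of 220 purified kinases, run as an outsourced SelectScreen kinase profiling service. Activity is expressed as percent inhibition.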

[20] = biological target: Serine/threonine-protein kinase Nek2 (Homo sapiens) (UniProt P51955); experiment: Inhibition of NEK2 at 1 uM in presence of 10 uM ATP by Select Screen kinase assay relative to untreated control
Sequence of Serine/threonine-protein kinase Nek2 (Homo sapiens) (P51955 whole entry): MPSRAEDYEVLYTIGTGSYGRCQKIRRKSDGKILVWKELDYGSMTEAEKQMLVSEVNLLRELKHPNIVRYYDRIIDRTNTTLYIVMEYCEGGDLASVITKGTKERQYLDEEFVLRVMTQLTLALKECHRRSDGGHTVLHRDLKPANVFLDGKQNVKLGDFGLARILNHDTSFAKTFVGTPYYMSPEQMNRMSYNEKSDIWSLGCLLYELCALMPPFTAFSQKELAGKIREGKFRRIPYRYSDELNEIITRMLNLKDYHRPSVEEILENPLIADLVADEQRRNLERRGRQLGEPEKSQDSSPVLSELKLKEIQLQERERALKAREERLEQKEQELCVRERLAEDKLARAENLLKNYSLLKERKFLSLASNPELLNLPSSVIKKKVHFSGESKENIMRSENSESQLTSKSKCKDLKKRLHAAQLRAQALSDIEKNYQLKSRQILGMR

[21] = system: Platelet-derived growth factor receptor alpha (Homo sapiens), P16234 [T674I]; experiment: Inhibition of PDGFRalpha T674I mutant at 1 uM in presence of 10 uM ATP by Select Screen kinase assay relative to untreated control; how it was run: as §3
Sequence of Platelet-derived growth factor receptor alpha (Homo sapiens), P16234 [T674I] (P16234 whole entry T674I): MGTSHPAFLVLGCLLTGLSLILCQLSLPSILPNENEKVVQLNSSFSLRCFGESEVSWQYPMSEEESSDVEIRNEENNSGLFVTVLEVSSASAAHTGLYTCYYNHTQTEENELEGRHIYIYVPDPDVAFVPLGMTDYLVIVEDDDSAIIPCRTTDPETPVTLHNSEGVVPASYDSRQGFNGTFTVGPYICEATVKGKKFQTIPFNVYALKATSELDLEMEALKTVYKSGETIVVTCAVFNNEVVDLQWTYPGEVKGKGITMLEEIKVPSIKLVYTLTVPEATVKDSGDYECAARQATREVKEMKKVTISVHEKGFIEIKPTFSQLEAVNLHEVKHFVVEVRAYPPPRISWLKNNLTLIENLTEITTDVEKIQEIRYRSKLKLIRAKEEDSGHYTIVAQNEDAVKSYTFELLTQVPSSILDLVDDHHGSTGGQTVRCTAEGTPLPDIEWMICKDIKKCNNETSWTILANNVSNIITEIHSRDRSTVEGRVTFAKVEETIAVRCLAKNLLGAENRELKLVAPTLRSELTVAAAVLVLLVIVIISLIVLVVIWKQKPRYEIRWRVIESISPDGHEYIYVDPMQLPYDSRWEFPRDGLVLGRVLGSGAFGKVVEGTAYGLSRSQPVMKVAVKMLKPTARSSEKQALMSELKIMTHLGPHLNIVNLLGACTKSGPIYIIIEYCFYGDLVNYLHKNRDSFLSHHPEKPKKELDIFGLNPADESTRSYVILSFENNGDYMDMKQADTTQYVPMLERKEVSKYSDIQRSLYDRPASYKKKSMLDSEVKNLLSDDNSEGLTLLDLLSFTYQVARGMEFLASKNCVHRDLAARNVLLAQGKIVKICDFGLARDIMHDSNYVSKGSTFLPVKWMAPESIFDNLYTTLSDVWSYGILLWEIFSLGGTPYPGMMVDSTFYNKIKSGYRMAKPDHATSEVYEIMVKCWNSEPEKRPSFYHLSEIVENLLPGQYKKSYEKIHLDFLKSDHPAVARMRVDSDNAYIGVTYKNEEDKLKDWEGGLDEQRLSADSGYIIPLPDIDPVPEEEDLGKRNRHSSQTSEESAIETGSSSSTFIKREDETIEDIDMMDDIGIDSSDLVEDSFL

[22] = biological target: 3-phosphoinositide-dependent protein kinase 1 (Homo sapiens) (UniProt O15530); experiment: Inhibition of PDK1 at 1 uM in presence of 10 uM ATP by Select Screen kinase assay relative to untreated control; how it was run: as §3
Sequence of 3-phosphoinositide-dependent protein kinase 1 (Homo sapiens) (O15530 whole entry): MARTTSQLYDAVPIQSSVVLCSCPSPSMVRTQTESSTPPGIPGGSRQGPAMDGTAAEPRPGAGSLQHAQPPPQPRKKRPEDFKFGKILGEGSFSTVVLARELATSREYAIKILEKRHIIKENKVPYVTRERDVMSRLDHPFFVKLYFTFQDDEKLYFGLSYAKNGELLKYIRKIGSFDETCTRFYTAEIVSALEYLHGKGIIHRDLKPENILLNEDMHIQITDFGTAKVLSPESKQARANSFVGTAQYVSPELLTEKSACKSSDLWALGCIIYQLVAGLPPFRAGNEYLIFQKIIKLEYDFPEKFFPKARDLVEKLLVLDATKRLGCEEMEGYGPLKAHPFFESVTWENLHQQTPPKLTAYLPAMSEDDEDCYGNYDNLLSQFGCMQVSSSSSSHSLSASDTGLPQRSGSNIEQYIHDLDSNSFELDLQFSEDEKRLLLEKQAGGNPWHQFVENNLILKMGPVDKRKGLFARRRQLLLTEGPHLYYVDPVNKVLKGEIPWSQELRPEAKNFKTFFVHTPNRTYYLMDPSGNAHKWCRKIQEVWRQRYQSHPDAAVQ

[23] = biological target: Serine/threonine-protein kinase pim-2 (Homo sapiens) (UniProt Q9P1W9); experiment: Inhibition of PIM2 at 1 uM in presence of 10 uM ATP by Select Screen kinase assay relative to untreated control
[24] = biological target: Serine/threonine-protein kinase PLK2 (Homo sapiens) (UniProt Q9NYY3); experiment: Inhibition of PLK2 at 1 uM in presence of 10 uM ATP by Select Screen kinase assay relative to untreated control
Sequence of Serine/threonine-protein kinase PLK2 (Homo sapiens) (Q9NYY3 whole entry, looked up): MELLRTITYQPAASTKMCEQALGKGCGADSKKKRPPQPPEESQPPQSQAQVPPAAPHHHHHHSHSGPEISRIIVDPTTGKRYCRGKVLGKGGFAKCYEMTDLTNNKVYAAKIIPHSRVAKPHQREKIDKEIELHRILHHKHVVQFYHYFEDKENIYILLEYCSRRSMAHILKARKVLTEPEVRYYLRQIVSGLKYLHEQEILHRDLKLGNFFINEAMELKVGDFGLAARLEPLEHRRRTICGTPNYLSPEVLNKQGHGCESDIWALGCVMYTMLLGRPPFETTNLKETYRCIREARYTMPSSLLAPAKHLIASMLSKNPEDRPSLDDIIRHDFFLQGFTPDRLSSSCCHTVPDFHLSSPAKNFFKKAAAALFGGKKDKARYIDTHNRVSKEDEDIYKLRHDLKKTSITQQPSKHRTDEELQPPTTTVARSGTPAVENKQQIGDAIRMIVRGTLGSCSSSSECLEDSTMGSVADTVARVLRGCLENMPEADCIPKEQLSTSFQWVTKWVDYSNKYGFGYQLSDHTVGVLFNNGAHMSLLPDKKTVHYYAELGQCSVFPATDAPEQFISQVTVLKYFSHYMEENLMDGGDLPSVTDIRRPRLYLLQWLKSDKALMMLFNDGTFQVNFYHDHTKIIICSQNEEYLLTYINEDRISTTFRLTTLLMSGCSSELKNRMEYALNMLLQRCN

[25] = biological target: Protein kinase C beta type (Homo sapiens) (UniProt P05771); experiment: Inhibition of PRKCB1 at 1 uM in presence of 10 uM ATP by Select Screen kinase assay relative to untreated control

inhibition [2] [%] | inhibition [3] [%] | inhibition [4] [%] | inhibition [5] [%] | inhibition [6] [%] | inhibition [7] [%] | inhibition [8] [%] | inhibition [9] [%] | inhibition [10] [%] | inhibition [11] [%] | inhibition [12] [%] | inhibition [13] [%] | inhibition [14] [%] | inhibition [15] [%] | inhibition [16] [%] | inhibition [17] [%] | inhibition [18] [%] | inhibition [19] [%] | inhibition [20] [%] | SMILES | Activity [1] | other results
 |  |  |  |  |  |  |  |  |  |  |  |  |  |  |  |  |  |  | CCCc1cc(-c2cncc(OC[C@@H](N)Cc3c[nH]c4ccccc34)c2)cc2c(C)n[nH]c12 | inactive | 
13 | 8 | 4 | 41 | 5 | 8 | 12 | 12 | 24 | 2 | 28 | 80 | -3 | 3 | 43 | 69 | 14 | 16 | 21 | COc1ccccc1N1CCN(c2ncnc3[nH]nc(Br)c23)CC1 |  | inhibition [21]: 8%; inhibition [22]: 12%; inhibition [23]: -1%; inhibition [24]: 24%; inhibition [25]: 35%
 |  |  |  |  |  |  |  |  |  |  |  |  |  |  |  |  |  |  | Cc1n[nH]c2ccc(-c3cncc(OC[C@@H](N)Cc4c[nH]c5ccccc45)c3)cc12 | Active | 
47 | 7 | 76 | 87 | 26 | 40 | 36 | 9 | 14 | 72 | 58 | 29 | 19 | 14 | 26 | 50 | 13 | 17 | 33 | O=C(NCCCNc1nc(Nc2cccc(NC(=O)N3CCCC3)c2)ncc1I)c1cccs1 |  | inhibition [21]: 55%; inhibition [22]: 89%; inhibition [23]: 1%; inhibition [24]: 38%; inhibition [25]: 28%
